Values joined by “and” are separate entries in the source; they are usually repeats but may differ in a detail not shown here. Identical values can stand only once. One block for each compound: values may come before it.
Experiments:
[1] = target: cNTnC(C35S/C84S)·Ca^2+·cTnI147−163 (Homo sapiens, UniProt P19429+P63316, C35S/C84S); assay type: binding; settings: for chemical shift changes on titration (in words): 100 mM stock added to the NMR sample
[2] = target: cNTnC(C35S/C84S)·Ca^2+·cTnI144−163 (Homo sapiens, UniProt P19429+P63316, C35S/C84S); assay type: binding; settings: for drug-induced backbone amide chemical shift changes: 1.0 mM cNTnC(C35S/C84S), […] cTnI144−163, Figure 6; for Kd: global fit of HSQC chemical shift changes, pH 6.7, 30 °C; for chemical shift changes on titration (in words): 100 mM stock added to the NMR sample
[3] = Solubility and precipitation in aqueous solution / NMR samples during titration
[4] = target: cTnC·3Ca^2+·cTnI34−71·cTnI128−163; settings: cited from earlier work
[5] = target: sTnC·4Ca^2+·sTnI1−182·sTnT156−262; settings: cited from earlier work
[6] = target: cTnC·3Ca^2+·cTnI32−79·cTnI128−180; settings: cited from earlier work
[7] = system: skinned muscle fibers; settings: cited from earlier work
[8] = target: cTnI144−163 (Homo sapiens, UniProt P19429); experiment: 1D 1H NMR titration of levosimendan into free cTnI144−163 peptide; assay type: binding; settings: data not shown
[9] = system: perfused hearts; settings: cited from earlier work
[10] = target: cTnI147−163 (Homo sapiens, UniProt P19429); experiment: 1D 1H NMR titration of levosimendan into free cTnI147−163 peptide; assay type: binding; settings: data not shown
Procedure, shortened: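 Test compound stocks were made fresh in DMSO-d6 for every titration and shielded from light; concentrations were determined gravimetrically. […] 1D 1H spectra were recorded at 500 MHz.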

[11] = target: cNTnC(C35S/C84S)·Ca^2+ (Homo sapiens, UniProt P63316, C35S/C84S); experiment: 2D 1H-15N HSQC NMR titration of cNTnC; assay type: binding
[12] = system: cNTnC(WT)·Ca^2+; settings: WT isoform; cited from earlier work

cNTnC(C35S/C84S)·Ca^2+·cTnI144−163, sequence (P19429 145-164, other chains not shown): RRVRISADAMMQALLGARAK

Compound: COc1ccc(C2=NNC(=O)CC2)cc1 [MPDP, 6-(4-methoxyphenyl)-4,5-dihydro-3(2H)-pyridazinone]
chemical shift changes on titration (in words) [1]: No chemical shift changes were observed | chemical shift changes on titration (in words) [2]: No chemical shift changes were observed

Compound: NCCCCCCNS(=O)(=O)c1cccc2c(Cl)cccc12 [W7, N-(6-aminohexyl)-5-chloro-1-naphthalenesulfonamide]
Kd [4]: ~500 µM

Compound: CC(C)(C)CC(C)(C)c1ccc(OCCOCCOCCOCCO)cc1 [anapoe, 2-[2-(2-{2-[4-(1,1,3,3-tetramethylbutyl)phenoxy]ethoxy}ethoxy)ethoxy]ethanol]
Kd [5]: ~640 µM

Compound: Ac-RISADAMMQALLGARAK-NH2 [cTnI147−163]
stoichiometry of binding ([11]; C35S/C84S isoform): 1/1 | equiv of peptide required to saturate the protein ([11]; solid peptide added, pH 6.7): 3−3.5 equiv | stoichiometry of binding [12]: 1/1 | solubility in aqueous solution (in words) [3]: highly soluble in aqueous solution

Now from value to compound, other results behind:

Kd [1]: 6500 µM | drug-induced backbone amide chemical shift changes [2]: ≤ 20 Hz | Kd [2]: 1500 µM and ~1500 µM | solubility in aqueous solution (in words) [3]: highly soluble in aqueous solution
Compound: CC1CC(=O)NN=C1c1ccc(N)cc1 (stereo not drawn) [AMDP, 6-(4-aminophenyl)-5-methyl-4,5-dihydro-3(2H)-pyridazinone]

Kd [1]: 11000 µM | drug-induced backbone amide chemical shift changes [2]: ≤ 20 Hz | Kd [2]: 2650 µM
Compound: CC1CC(=O)NN=C1c1ccc(-n2ccnc2)cc1 (stereo not drawn) [CI-930, 4,5-dihydro-6-[4-(1-imidazol-1-yl)phenyl]-5-methyl-4,5-dihydro-3(2H)-pyridazinone]

drug-induced backbone amide chemical shift changes [2]: ≤ 60 Hz
Compound: CC1CC(=O)NN=C1c1ccc(Cl)cc1 (stereo not drawn) [CMDP, 6-(4-chlorophenyl)-5-methyl-4,5-dihydro-3(2H)-pyridazinone]

chemical shift changes on titration (in words) [1]: No chemical shift changes were observed | chemical shift changes on titration (in words) [2]: No chemical shift changes were observed
Compound: O=C1CCC(c2ccc(-n3ccnc3)cc2)=NN1 [imazodan, 4,5-dihydro-6-[4-(1-imidazol-1-yl)phenyl]-3(2H)-pyridazinone]

chemical shift change of the peptide in the presence of drug (in words) [8]: no chemical shift change | chemical shift change of the peptide in the presence of drug (in words) [10]: no chemical shift change | solubility in aqueous solution (in words) [3]: insoluble in aqueous solution
Compound: C[C@@H]1CC(=O)NN=C1c1ccc(NN=C(C#N)C#N)cc1 [levosimendan, (−)-[4-(1,4,5,6-tetrahydro-4-methyl-6-oxo-3-pyridazinyl)phenyl]hydrozonopropanedinitrile]
Kd [6]: ≥ 200 µM | concentration of maximal effect [7]: 10 µM | lowest concentration with multiple effects [9]: 0.3 µM

From publication PMC2652250 (Biochemistry, 2008)
